Values after ≈ are worked out from the molar mass of the structure shown.
Tests used:
[1] = Kinetic solubility of the compound in 50 mM phosphate buffer at pH 6.5; assay type: physicochemical
[2] = target: RAC-alpha serine/threonine-protein kinase (Homo sapiens) (UniProt P31749); assay: Inhibition of AKT1 at 10 uM
[3] = target: Casein kinase II subunit alpha (Homo sapiens) (UniProt P68400); assay: Inhibition of CSNK2A1 at 10 uM
[4] = target: Serine/threonine-protein kinase TAO3 (Homo sapiens) (UniProt Q9H2K8); assay: Inhibition of TAOK3 at 10 uM
[5] = target: Serine/threonine-protein kinase Sgk1 (Homo sapiens) (UniProt O00141); assay: Inhibition of SGK1 at 1 uM
[6] = target: Ephrin type-A receptor 2 (Homo sapiens) (UniProt P29317); assay: Inhibition of EPHA2 at 10 uM
Sequence of Ephrin type-A receptor 2 (Homo sapiens) (P29317 whole entry): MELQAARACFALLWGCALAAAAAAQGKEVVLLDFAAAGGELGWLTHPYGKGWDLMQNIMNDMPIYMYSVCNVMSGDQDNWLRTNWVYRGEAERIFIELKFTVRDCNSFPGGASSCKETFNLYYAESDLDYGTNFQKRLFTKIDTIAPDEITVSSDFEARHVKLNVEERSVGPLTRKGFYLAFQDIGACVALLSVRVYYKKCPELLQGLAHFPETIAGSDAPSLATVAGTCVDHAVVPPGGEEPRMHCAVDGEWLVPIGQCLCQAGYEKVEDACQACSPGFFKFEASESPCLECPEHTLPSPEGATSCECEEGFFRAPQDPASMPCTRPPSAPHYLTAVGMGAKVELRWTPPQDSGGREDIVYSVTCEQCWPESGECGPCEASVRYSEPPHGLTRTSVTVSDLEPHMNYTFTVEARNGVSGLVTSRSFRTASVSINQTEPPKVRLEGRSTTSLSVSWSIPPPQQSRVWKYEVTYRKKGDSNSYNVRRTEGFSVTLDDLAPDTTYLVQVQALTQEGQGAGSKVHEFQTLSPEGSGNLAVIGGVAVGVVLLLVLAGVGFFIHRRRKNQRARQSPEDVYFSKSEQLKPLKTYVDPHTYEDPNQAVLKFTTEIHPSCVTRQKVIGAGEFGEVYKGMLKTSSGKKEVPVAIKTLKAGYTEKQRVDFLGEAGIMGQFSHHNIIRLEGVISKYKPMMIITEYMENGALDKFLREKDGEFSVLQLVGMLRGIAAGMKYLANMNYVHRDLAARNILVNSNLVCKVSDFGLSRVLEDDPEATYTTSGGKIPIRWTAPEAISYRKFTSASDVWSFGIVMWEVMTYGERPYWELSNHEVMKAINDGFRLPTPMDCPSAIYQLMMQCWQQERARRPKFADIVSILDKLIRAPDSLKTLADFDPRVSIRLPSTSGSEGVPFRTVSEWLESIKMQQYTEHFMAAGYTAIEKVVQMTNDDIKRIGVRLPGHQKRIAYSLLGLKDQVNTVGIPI

[7] = target: 3-phosphoinositide-dependent protein kinase 1 (Homo sapiens) (UniProt O15530); assay: Inhibition of PDPK1 at 1 uM
[8] = target: Mitogen-activated protein kinase kinase kinase 9 (Homo sapiens) (UniProt P80192); assay: Inhibition of MAP3K9 at 10 uM
[9] = target: Mitogen-activated protein kinase 14 (Homo sapiens) (UniProt Q16539); assay: Inhibition of MAPK14 at 1 uM
[10] = target: Vascular endothelial growth factor receptor 2 (Homo sapiens) (UniProt P35968); assay: Inhibition of KDR at 10 uM
Sequence of Vascular endothelial growth factor receptor 2 (Homo sapiens) (P35968 whole entry): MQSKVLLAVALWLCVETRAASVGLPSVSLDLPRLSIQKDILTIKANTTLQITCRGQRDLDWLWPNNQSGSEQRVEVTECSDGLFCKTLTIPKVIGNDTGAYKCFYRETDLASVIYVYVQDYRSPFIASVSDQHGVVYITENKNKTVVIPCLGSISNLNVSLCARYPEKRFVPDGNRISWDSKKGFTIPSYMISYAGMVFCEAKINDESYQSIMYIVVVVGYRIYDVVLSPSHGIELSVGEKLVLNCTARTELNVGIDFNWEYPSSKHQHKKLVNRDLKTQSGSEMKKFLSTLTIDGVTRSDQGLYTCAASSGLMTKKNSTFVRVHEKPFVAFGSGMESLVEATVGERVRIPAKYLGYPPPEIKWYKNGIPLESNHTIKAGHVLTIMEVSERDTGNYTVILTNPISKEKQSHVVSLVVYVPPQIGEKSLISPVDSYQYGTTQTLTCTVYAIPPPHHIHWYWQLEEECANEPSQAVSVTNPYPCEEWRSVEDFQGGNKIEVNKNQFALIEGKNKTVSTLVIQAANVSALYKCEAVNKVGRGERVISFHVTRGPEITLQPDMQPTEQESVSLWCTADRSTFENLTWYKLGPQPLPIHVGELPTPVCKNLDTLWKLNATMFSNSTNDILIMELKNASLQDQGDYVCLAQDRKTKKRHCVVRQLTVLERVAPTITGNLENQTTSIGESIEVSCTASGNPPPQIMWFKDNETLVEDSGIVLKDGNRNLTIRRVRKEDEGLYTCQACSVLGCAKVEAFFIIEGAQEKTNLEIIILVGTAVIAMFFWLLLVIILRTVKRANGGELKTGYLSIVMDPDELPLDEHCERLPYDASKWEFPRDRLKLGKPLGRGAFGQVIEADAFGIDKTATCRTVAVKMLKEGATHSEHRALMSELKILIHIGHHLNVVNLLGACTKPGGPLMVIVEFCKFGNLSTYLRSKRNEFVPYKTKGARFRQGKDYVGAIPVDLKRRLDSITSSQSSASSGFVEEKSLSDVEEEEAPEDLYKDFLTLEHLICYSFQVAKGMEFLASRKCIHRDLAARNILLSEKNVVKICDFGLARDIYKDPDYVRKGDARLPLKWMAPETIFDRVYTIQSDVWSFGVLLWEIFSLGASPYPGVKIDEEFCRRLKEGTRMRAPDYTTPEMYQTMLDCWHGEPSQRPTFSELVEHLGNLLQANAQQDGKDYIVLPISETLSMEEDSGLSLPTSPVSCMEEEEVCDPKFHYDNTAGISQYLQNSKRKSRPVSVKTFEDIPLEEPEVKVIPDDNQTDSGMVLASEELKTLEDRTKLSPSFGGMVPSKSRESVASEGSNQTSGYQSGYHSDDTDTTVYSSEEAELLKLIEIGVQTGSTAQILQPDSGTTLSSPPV

[11] = target: Glycogen synthase kinase-3 beta (Homo sapiens) (UniProt P49841); assay: Inhibition of GSK3b at 10 uM
[12] = target: Serine/threonine-protein kinase Chk2 (Homo sapiens) (UniProt O96017); assay: Inhibition of CHEK2 at 1 uM
Sequence of Serine/threonine-protein kinase Chk2 (Homo sapiens) (O96017 whole entry): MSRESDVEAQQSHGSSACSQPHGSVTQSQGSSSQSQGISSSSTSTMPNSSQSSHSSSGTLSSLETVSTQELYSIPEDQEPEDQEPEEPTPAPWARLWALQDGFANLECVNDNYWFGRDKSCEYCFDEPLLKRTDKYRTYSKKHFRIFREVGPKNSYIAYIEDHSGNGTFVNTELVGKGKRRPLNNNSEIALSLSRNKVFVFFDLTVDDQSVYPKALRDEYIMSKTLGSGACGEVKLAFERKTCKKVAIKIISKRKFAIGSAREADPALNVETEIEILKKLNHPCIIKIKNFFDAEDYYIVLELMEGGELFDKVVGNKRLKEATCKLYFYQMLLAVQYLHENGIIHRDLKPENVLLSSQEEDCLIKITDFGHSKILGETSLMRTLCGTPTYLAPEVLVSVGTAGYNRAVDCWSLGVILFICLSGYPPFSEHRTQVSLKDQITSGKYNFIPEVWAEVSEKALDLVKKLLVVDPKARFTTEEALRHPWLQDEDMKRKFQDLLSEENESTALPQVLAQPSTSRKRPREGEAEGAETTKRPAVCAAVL

[13] = target: Proto-oncogene tyrosine-protein kinase Src (Homo sapiens) (UniProt P12931); assay: Inhibition of SRC at 10 uM
[14] = target: Tyrosine-protein kinase JAK3 (Homo sapiens) (UniProt P52333); assay: Inhibition of JAK3 at 1 uM
[15] = target: Tyrosine-protein kinase ABL1 (Homo sapiens) (UniProt P00519); assay: Inhibition of ABL1 at 10 uM
[16] = target: Serine/threonine-protein kinase 3 (Homo sapiens) (UniProt Q13188); assay: Inhibition of STK3 at 1 uM
[17] = target: Cyclin-dependent kinase 6 (Homo sapiens) (UniProt Q00534); assay: Inhibition of CDK6 at 1 uM
[18] = target: Voltage-gated inwardly rectifying potassium channel KCNH2 (Homo sapiens, UniProt Q12809); assay: Displacement of labeled dofetilide from human ERG
[19] = target: Insulin receptor (Homo sapiens) (UniProt P06213); assay: Inhibition of INSR at 10 uM
[20] = target: Serine/threonine-protein kinase MARK1 (Homo sapiens) (UniProt Q9P0L2); assay: Inhibition of MARK1 at 1 uM
[21] = target: Epidermal growth factor receptor (Homo sapiens) (UniProt P00533); assay: Inhibition of EGFR at 10 uM
[22] = target: MAP kinase-activated protein kinase 2 (Homo sapiens) (UniProt P49137); assay: Inhibition of MAPKAPK2 at 10 uM
[23] = target: CYP2C9 (Homo sapiens, UniProt P11712); assay: Inhibition of CYP2C9 at 3 uM by LC/MS/MS analysis; assay type: ADME
[24] = target: Protein kinase C beta type (Homo sapiens) (UniProt P05771); assay: Inhibition of PRKCB at 1 uM
[25] = Half life in human liver microsomes at 1 uM by LC/MS/MS analysis; assay type: ADME, Microsome
Method in brief: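 Test compound incubated with human liver microsomes to measure Phase I metabolic stability. Remaining compound quantified by LC/MS/MS, and stability reported as half-life (T1/2) in minutes.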

[26] = target: Cyclin-dependent kinase 2 (Homo sapiens) (UniProt P24941); assay: Inhibition of CDK2 at 10 uM
[27] = target: RAC-alpha serine/threonine-protein kinase (Homo sapiens) (UniProt P31749); assay: Inhibition of AKT1 at 1 uM
[28] = target: Serine/threonine-protein kinase pim-2 (Homo sapiens) (UniProt Q9P1W9); assay: Inhibition of PIM2 at 1 uM
Sequence of Serine/threonine-protein kinase pim-2 (Homo sapiens) (Q9P1W9 whole entry, looked up): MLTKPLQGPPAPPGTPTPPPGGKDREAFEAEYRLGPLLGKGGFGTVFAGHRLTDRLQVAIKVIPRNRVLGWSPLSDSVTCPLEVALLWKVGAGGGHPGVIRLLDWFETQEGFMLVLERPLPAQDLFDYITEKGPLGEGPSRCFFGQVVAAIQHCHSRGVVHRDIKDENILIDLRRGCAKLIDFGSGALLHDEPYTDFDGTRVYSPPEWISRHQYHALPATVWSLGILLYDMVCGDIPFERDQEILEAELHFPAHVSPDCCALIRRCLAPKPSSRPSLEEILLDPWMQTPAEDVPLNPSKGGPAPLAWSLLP

[29] = target: Myosin light chain kinase 2, skeletal/cardiac muscle (Homo sapiens) (UniProt Q9H1R3); assay: Inhibition of MYLK2 at 1 uM
[30] = target: cAMP-dependent protein kinase catalytic subunit alpha (Homo sapiens) (UniProt P17612); assay: Inhibition of PRKACA at 10 uM
[31] = target: Serine/threonine-protein kinase Nek2 (Homo sapiens) (UniProt P51955); assay: Inhibition of NEK2 at 10 uM
Sequence of Serine/threonine-protein kinase Nek2 (Homo sapiens) (P51955 whole entry): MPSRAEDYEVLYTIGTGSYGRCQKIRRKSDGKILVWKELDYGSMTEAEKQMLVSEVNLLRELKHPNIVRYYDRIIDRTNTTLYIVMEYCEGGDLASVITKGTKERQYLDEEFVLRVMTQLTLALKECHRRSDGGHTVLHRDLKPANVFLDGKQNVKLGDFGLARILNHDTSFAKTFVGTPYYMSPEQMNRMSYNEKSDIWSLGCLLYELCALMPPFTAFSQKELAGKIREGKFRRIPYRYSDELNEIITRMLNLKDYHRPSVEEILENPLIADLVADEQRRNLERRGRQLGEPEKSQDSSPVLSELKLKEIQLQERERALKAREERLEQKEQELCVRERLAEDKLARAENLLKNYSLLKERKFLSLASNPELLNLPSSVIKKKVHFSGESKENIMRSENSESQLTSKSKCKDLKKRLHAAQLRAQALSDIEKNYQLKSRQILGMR

[32] = target: Mitogen-activated protein kinase 1 (Homo sapiens) (UniProt P28482); assay: Inhibition of MAPK1 at 10 uM
[33] = target: High affinity nerve growth factor receptor (Homo sapiens) (UniProt P04629); assay: Inhibition of NTRK1 at 10 uM
[34] = target: Serine/threonine-protein kinase pim-2 (Homo sapiens) (UniProt Q9P1W9); assay: Inhibition of PIM2 at 10 uM
[35] = target: Serine/threonine-protein kinase Chk2 (Homo sapiens) (UniProt O96017); assay: Inhibition of CHEK2 at 10 uM
[36] = target: Cyclin-dependent kinase 2 (Homo sapiens) (UniProt P24941); assay: Inhibition of CDK2 at 1 uM
[37] = target: Serine/threonine-protein kinase TAO3 (Homo sapiens) (UniProt Q9H2K8); assay: Inhibition of TAOK3 at 1 uM
[38] = target: Fibroblast growth factor receptor 1 (Homo sapiens) (UniProt P11362); assay: Inhibition of FGFR1 at 10 uM
[39] = target: Ephrin type-A receptor 2 (Homo sapiens) (UniProt P29317); assay: Inhibition of EPHA2 at 1 uM
[40] = target: High affinity nerve growth factor receptor (Homo sapiens) (UniProt P04629); assay: Inhibition of NTRK1 at 1 uM
[41] = target: Ribosomal protein S6 kinase beta-1 (Homo sapiens, UniProt P23443); assay: Inhibition of S6K1
[42] = target: Rho-associated protein kinase 1 (Homo sapiens) (UniProt Q13464); assay: Inhibition of ROCK1 at 1 uM
Sequence of Rho-associated protein kinase 1 (Homo sapiens) (Q13464 2-1354 limits assumed): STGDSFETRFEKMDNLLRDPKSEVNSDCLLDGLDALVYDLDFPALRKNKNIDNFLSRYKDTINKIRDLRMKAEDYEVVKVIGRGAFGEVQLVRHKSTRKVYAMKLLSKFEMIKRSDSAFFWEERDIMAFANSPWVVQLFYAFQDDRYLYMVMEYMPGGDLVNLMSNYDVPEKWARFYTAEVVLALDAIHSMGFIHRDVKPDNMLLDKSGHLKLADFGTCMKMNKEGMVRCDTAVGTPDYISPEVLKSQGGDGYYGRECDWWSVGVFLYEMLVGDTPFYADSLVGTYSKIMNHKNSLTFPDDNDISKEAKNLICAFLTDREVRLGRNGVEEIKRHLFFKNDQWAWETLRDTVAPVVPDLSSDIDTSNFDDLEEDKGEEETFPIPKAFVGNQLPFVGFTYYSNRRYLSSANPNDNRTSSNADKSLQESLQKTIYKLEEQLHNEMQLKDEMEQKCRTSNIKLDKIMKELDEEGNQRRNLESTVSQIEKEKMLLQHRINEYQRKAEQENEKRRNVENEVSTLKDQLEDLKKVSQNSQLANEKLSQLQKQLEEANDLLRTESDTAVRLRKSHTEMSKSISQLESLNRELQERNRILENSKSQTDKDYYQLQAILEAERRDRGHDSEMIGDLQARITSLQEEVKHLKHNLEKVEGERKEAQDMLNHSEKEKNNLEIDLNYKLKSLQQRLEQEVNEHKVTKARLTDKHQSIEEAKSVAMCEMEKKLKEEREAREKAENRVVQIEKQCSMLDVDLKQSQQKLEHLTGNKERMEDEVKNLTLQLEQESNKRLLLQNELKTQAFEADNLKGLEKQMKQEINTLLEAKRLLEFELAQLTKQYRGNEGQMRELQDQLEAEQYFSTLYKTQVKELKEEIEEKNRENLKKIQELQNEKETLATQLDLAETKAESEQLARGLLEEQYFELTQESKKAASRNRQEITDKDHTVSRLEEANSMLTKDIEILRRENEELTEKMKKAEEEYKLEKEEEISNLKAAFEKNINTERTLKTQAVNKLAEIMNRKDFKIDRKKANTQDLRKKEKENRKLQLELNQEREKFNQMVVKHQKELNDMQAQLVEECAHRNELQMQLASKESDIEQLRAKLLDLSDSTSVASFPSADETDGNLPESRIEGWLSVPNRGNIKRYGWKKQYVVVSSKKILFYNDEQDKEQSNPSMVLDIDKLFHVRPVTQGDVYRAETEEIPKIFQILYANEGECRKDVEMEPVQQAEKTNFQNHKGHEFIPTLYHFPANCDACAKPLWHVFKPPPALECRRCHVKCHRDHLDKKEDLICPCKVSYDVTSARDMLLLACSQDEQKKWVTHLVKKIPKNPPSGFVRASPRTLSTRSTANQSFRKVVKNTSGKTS

[43] = target: Serine/threonine-protein kinase Nek2 (Homo sapiens) (UniProt P51955); assay: Inhibition of NEK2 at 1 uM
[44] = target: Vascular endothelial growth factor receptor 2 (Homo sapiens) (UniProt P35968); assay: Inhibition of KDR at 1 uM
[45] = target: Serine/threonine-protein kinase Chk1 (Homo sapiens) (UniProt O14757); assay: Inhibition of CHEK1 at 1 uM
[46] = target: Rho-associated protein kinase 1 (Homo sapiens) (UniProt Q13464); assay: Inhibition of ROCK1 at 10 uM
[47] = target: Protein kinase C zeta type (Homo sapiens) (UniProt Q05513); assay: Inhibition of PRKCZ at 1 uM

## CC(C)(C)c1cc(C(=O)O)c(NC(=O)Nc2ccc3[nH]ncc3c2)s1
[1]
  solubility kinetic: 143 µg/mL (≈ 399 µM)
[2]
  inhibition: 0%
[3]
  inhibition: 30%
[4]
  inhibition: 10%
[5]
  inhibition: 0%
[6]
  inhibition: 10%
[7]
  inhibition: 20%
[8]
  inhibition: 20%
[9]
  inhibition: 10%
[10]
  inhibition: 0%
[11]
  inhibition: 10%
[12]
  inhibition: 20%
[13]
  inhibition: 0%
[14]
  inhibition: 40%
[15]
  inhibition: 0%
[16]
  inhibition: 0%
[17]
  inhibition: 0%
[18]
  inhibition (INH): 0%
[19]
  inhibition: 0%
[20]
  inhibition: 20%
[21]
  inhibition: 10%
[22]
  inhibition: 10%
[23]
  inhibition at 3 µM: 55%
[24]
  inhibition: 10%
[25]
  half-life at 1 µM: > 2 h
[26]
  inhibition: 10%
[27]
  inhibition: 0%
[28]
  inhibition: 0%
[29]
  inhibition: 10%
[30]
  inhibition: 10%
[31]
  inhibition: 10%
[32]
  inhibition: 10%
[33]
  inhibition: 10%
[34]
  inhibition: 0%
[35]
  inhibition: 20%
[36]
  inhibition: 10%
[37]
  inhibition: 10%
[38]
  inhibition: 0%
[39]
  inhibition: 10%
[40]
  inhibition: 10%
[41]
  IC50: 0.052 µM
[42]
  inhibition: 10%
[43]
  inhibition: 10%
[44]
  inhibition: 0%
[45]
  inhibition: 10%
[46]
  inhibition: 10%
[47]
  inhibition: 20%
